Activity calls are given as the source filed them. The calls are words filed in the database; no cut-off is given here. Bounds are passed on as bounds.

As a reminder, the inhibition is the drop in the measured response relative to a control, in per cent. The Ki is the equilibrium dissociation constant of an inhibitor or competing ligand from its target.

One experiment deals with NCI60. The experiment can be described thus: Cytotoxicity against human NCI60 cells at 10^-5 M. The experiment is classed as functional, cell-based.
The target in experiment [1] is Chymotrypsinogen A (Bos taurus) (UniProt P00766). The experiment can be described thus: (§1) Inhibition of bovine pancreatic alpha-chymotrypsin activity assessed as Suc-Leu-Leu-Val-Tyr-AMC substrate hydrolysis after 10 mins. The procedure, abridged: (§2)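 Bovine pancreatic α-chymotrypsin in 50 mM Tris pH 8.0 with 100 mM NaCl, 5 mM EDTA and 7.5% DMSO. Suc-Leu-Leu-Val-Tyr-AMC at 75 (final) as substrate. AMC release was followed over 10 min.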

For experiment [2], the target named is T1, Proteasome Macropain subunit MB1 (Homo sapiens) (UniProt P28074).
T1 sequence (whole entry): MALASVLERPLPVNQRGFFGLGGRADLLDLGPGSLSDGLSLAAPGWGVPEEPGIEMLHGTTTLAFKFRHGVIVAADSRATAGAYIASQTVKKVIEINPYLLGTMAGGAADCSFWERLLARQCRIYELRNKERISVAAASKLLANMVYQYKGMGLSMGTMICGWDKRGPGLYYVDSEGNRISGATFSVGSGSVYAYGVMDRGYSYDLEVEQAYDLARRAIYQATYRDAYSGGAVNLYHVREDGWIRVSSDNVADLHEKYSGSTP
As to the kind of experiment: Inhibition of chymotrypsin-like activity of human 20S proteasome beta 5 subunit assessed as Suc-Leu-Leu-Val-Tyr-AMC substrate hydrolysis at 20 uM after 10 mins by fluorometric analysis. The essentials: (§3)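 Single-concentration preliminary screen of human 20S proteasome activity. An equivalent amount of DMSO served as negative control. AMC release read by fluorescence at 30 °C (ex 380/em 460 nm). Percent inhibition was recorded, and at least 40% inhibition triggered full Ki assays.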

Experiment [3] has as its target Cathepsin B (Homo sapiens) (UniProt P07858). As to the kind of experiment: Inhibition of cathepsin B (unknown origin) assessed as Cbz-Phe-Arg-AMC substrate hydrolysis.
In experiment [4] the target is T2, Proteasome Macropain subunit MB1 (Homo sapiens, UniProt P28074).
T2 sequence (P28074 whole entry): T1 sequence (whole entry)
As to the kind of experiment: Inhibition of chymotrypsin-like activity of human 20S proteasome beta 5 subunit assessed as Suc-Leu-Leu-Val-Tyr-AMC substrate hydrolysis after 10 mins by fluorometric analysis. The procedure, abridged: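 Human 20S proteasome at 0.004 mg mL-1 final, incubated at 30 °C with varied inhibitor concentrations. Buffer: 50 mM Tris pH 7.5, 10 mM NaCl, 25 mM KCl, 1 mM MgCl2, 0.03% SDS, 5% DMSO. Ki from progress-curve slopes fitted to a 4-parameter IC50 equation, Ki = IC50/(1+[S]/Km), Km measured separately. Mean of three.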

Experiment [5] concerns the target T3, Proteasome component C5 (Homo sapiens) (UniProt P20618).
T3 sequence (whole entry): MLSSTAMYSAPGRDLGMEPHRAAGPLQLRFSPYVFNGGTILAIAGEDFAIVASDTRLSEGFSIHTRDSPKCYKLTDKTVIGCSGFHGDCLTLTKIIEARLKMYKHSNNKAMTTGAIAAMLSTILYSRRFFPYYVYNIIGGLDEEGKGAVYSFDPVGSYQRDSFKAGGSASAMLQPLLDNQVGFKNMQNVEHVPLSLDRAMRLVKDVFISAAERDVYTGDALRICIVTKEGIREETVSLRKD
As to the kind of experiment: Inhibition of caspase-like activity of human 20S proteasome beta 1 subunit assessed as Cbz-Leu-Leu-Glu-AMC substrate hydrolysis at 20 uM after 10 mins by fluorometric analysis. The essentials:
as §3

Another experiment deals with Chymotrypsinogen A (Bos taurus, UniProt P00766). Described as §1. The procedure, abridged: as §2

`CC(C)CCNC(=O)[C@H](C)n1ccc2ncccc2c1=O`: the result in the experiment with NCI60 was inactive. The inhibition result in experiment [1] and in experiment [3] was “inactive” each time. The inhibition in experiment [2] came to 35%.

As for `CCN(CC)c1ccn(CC(=O)N[C@@H](CC(C)C)B(O)O)c(=O)c1`, the inhibition in experiment [2] is 100%.

In the case of `CC(C)C[C@H](NC(=O)Cn1ccc(Nc2ccccc2)cc1=O)B(O)O`, in experiment [2], the inhibition is 97%.

Turning to `O=C(Cn1ccccc1=O)Nc1ccccc1`, in the experiment with NCI60, the outcome was inactive. For the same compound, the inhibition entry in experiment [1] and in experiment [3] was “inactive” each time. Besides, the inhibition in experiment [2] is 23%.

Consider `CC(C)CCNC(=O)Cn1ccc2ncccc2c1=O`, for which the result in the experiment on NCI60 was inactive. Besides, the inhibition result in experiment [1] and in experiment [3] was “inactive” in each case. Moreover, the inhibition in experiment [2] was 10%.

`CC(C)CCNC(=O)Cn1ccc(N2CCCCC2)cc1=O`: the result in the experiment with NCI60 was inactive. The inhibition entry in experiment [1] and in experiment [3] was “inactive” each time. Also, in experiment [2], the inhibition came to 27%.

`COc1ccc(NC(=O)Cn2ccc(Nc3ccccc3)cc2=O)cc1`: the outcome with NCI60 was inactive. In addition, the inhibition result in experiment [1] and in experiment [3] was “inactive” each time. Also, the inhibition is 72% in experiment [2] and > 50% in experiment [5]. Also, the Ki in experiment [4] amounted to 1.48 µM.

`COc1ccc(NC(=O)Cn2ccccc2=O)cc1`: the result in the experiment with NCI60 was inactive. Also, the inhibition entry in experiment [1] and in experiment [3] was “inactive” in each case. For the same compound, the inhibition in experiment [2] worked out at 32%.

In the case of `CCN(CC)c1ccn(CC(=O)NCCC(C)C)c(=O)c1`, the outcome in the experiment on NCI60 was inactive. Further, the inhibition result in experiment [1] and in experiment [3] was “inactive” throughout. Moreover, the inhibition in experiment [2] worked out at 28%.

As to `CC(C)CCNC(=O)Cn1cc(Br)c2ncccc2c1=O`, the result in the experiment with NCI60 was inactive. Moreover, the inhibition entry in experiment [1] and in experiment [3] was “inactive” throughout. In addition, the inhibition in experiment [2] turned out to be 56%. Further, in experiment [4], the Ki was 0.56 µM.

As for `CC(C)C[C@H](NC(=O)Cn1ccc2c(c1=O)CCCN2C)B(O)O`, the inhibition in experiment [2] is 84%.

Consider `CC(C)CCNC(=O)Cn1ccc(Nc2ccccc2)cc1=O`, for which, in the experiment with NCI60, the result was inactive. In addition, the inhibition result in experiment [1] and in experiment [3] was “inactive” each time. For the same compound, in experiment [2], the inhibition is 87%. For the same compound, the inhibition constant (Ki) in experiment [4] stood at 0.33 µM.

As to `CC(C)C[C@H](NC(=O)[C@H](C)n1ccc2ncccc2c1=O)B(O)O`, the inhibition in experiment [2] came out at 100%.

`CC(C)C[C@H](NC(=O)[C@H](Cc1ccccc1)NC(=O)c1cnccn1)B(O)O`: the result with NCI60 was inactive. In addition, the inhibition result in experiment [1] and in experiment [3] was “inactive” each time. The inhibition in experiment [2] was 100%.

On to `CC(C)CCNC(=O)Cn1ccc2c(c1=O)CCCN2C`, for which the outcome in the experiment on NCI60 was inactive. For the same compound, the inhibition entry in experiment [1] and in experiment [3] was “inactive” throughout. Also, the inhibition in experiment [2] was determined as 7%.

Regarding `O=C(Cn1ccc(Nc2ccccc2)cc1=O)NCc1ccccc1`, the result in the experiment with NCI60 was inactive. Besides, the inhibition result in experiment [1] and in experiment [3] was “inactive” throughout. Further, the inhibition in experiment [2] came to 16%.

With `O=C(Cn1ccccc1=O)Nc1ccccc1C(=O)c1ccccc1`, in the experiment with NCI60, the outcome was inactive. For the same compound, the inhibition entry in experiment [1] and in experiment [3] was “inactive” each time. In experiment [2], the inhibition is 21%.

Turning to `CC(C)C[C@H](NC(=O)Cn1cc(Br)c2ncccc2c1=O)B(O)O`, the inhibition in experiment [2] was 100%.

As for `O=C(Cn1ccc(Nc2ccccc2)cc1=O)NC12CC3CC(CC(C3)C1)C2`, the result with NCI60 was inactive. Besides, the inhibition entry in experiment [1] and in experiment [3] was “inactive” each time. For the same compound, the inhibition in experiment [2] is 13%.

Regarding `O=C(Cn1ccc(Nc2ccccc2)cc1=O)Nc1ccccc1`, the result with NCI60 was inactive. The inhibition result in experiment [1] and in experiment [3] was “inactive” each time. Also, in experiment [2], the inhibition was determined as 9%.

For the compound `CC(C)CCNC(=O)Cn1ccc(N2CCOCC2)cc1=O`, in the experiment on NCI60, the result was inactive. In addition, the inhibition result in experiment [1] and in experiment [3] was “inactive” each time. Further, the inhibition in experiment [2] is 42%. Besides, the Ki in experiment [4] came out at 7.67 µM.

`CC(C)C[C@H](NC(=O)Cn1ccc2ncccc2c1=O)B(O)O`: the inhibition in experiment [2] was 100%.

For `CC(C)CCNC(=O)Cn1ccc2c(c1=O)CCCN2`, the outcome in the experiment on NCI60 was inactive. For the same compound, the inhibition result in experiment [1] and in experiment [3] was “inactive” each time. For the same compound, in experiment [2], the inhibition is 45%. In addition, in experiment [4], the Ki is 10.1 µM.

With `O=C(Cn1ccccc1=O)NC12CC3CC(CC(C3)C1)C2`, the result with NCI60 was inactive. Also, the inhibition result in experiment [1] and in experiment [3] was “inactive” each time. Also, the inhibition is 86% in experiment [2] and > 50% in experiment [5]. Also, in experiment [4], the Ki was found to be 7.55 µM.

`O=C(Cn1ccc(Nc2ccccc2)cc1=O)Nc1ccccc1C(=O)c1ccccc1`: the result in the experiment with NCI60 was inactive. For the same compound, the Ki at Chymotrypsinogen A was determined as 6.65 µM; in experiment [4], 8.03 µM. In experiment [2], the inhibition came to 67%. Also, in experiment [3], the inhibition entry was “inactive”.

Consider `O=C(Cn1ccccc1=O)NCc1ccccc1`, for which, in the experiment on NCI60, the result was inactive. Further, the inhibition result in experiment [1] and in experiment [3] was “inactive” throughout. For the same compound, the inhibition in experiment [2] was 15%.
